Results as given in paper PMC12779259 (Metallomics : integrated biometal science, 2019).
In brackets after ≈: the same amount, converted by molar mass.

Key:
S. aureus [1] = test: MIC determination against S. aureus in RPMI; type: cell-based, Staphylococcus aureus; conditions: for ^CuMIC (S. aureus): MIC in 50 μM copper supplemented medium
THP-1 monocytic cells = test: Toxicity testing on THP-1 monocyte cells; type: cell-based, human; conditions: 24 h
[2] = Toxicity testing on THP-1 monocyte cells; type: cell-based, human; conditions: human, THP-1 monocytic cells
[3] = Determination of binding constants by UV/Vis; conditions: 25 uM HEPES buffer pH 7.2
S. aureus [4] = test: Time to death assay and bactericidal activity; type: cell-based, Staphylococcus aureus; conditions: for mode of action (bactericidal vs bacteriostatic): CFU
[5] = test system: preformed S. aureus biofilms; test: Biofilm eradication assay; type: cell-based, Staphylococcus aureus; conditions: preformed S. aureus Newman biofilms, 24 hours treatment
[6] = test system: methicillin resistant S. aureus strains; test: MIC against clinically isolated MRSA strains; type: cell-based, Staphylococcus aureus; conditions: 5 clinically isolated MRSA strains, 50 μM Cu
S. aureus Newman = test: Membrane potential, DiOC2; type: cell-based, Staphylococcus aureus; conditions: within 30 min; 10 μM PZP-915 and/or 50 μM Cu
[7] = test system: S. aureus strain LAC carrying pHluorin; type: cell-based, Staphylococcus aureus; conditions: mildly acidic medium (pH 6.2)
GAPDH = biological target: T1, GAPDH (Staphylococcus aureus, UniProt Q6GIL8); test: GAPDH activity in lysates of treated bacteria; type: cell-based; conditions: 30 minutes treatment; 50 µM Cu, 10 µM PZP-915, 10 µM 915+50 µM Cu
T1 sequence (Q6GIL8 1-336): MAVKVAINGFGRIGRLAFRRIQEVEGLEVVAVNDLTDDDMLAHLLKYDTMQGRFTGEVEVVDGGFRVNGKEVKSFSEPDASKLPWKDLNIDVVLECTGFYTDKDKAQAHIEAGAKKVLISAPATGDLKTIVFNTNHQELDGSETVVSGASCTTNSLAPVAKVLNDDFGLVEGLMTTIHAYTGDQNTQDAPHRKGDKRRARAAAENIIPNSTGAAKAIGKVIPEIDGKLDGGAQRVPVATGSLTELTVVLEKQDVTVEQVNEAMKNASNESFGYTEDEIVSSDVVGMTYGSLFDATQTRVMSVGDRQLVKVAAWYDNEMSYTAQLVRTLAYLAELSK
Summary of the method: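 After the 30 min treatment, bacteria washed to remove extracellular copper, then lysed. GAPDH activity measured in the lysates.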

CNC(=S)NN=CC=NNC(=S)NC [GTSM]
^CuMIC (S. aureus) (S. aureus [1]): 0.3 µM | ^CuIC90 (THP1) (THP-1 monocytic cells; IC90 in the presence of 25 μM copper): 0.15 µM | IC90 (THP-1 monocytic cells; read-out: IC90 (THP1), 90% inhibition relative to untreated controls, no Cu): > 10 µM

Cc1nn2c(=O)cc(Cc3ccccc3)[nH]c2c1-c1ccc(Cl)cc1 [PZP-915, 5‐benzyl‐3‐(4‐chlorophenyl)‐2‐methyl‐4H,7H‐pyrazolo[1,5‐a]pyrimidin‐7‐one]
activity in medium supplemented with both Cu and BCS (S. aureus [1]; 50 μM Cu, 500 μM BCS): about the same as in standard medium | effect of Fe on activity (S. aureus [1]; 50 μM Fe supplemented medium): no effect | improvement of activity by Zn in comparison to standard medium (S. aureus [1]; 50 μM Zn supplemented medium): 4 fold | impact of BCS addition to standard medium on activity (S. aureus [1]; 500 μM BCS, no Cu supplementation): no impact | ^CuMIC (S. aureus) (S. aureus [1]): 0.6 µM | MIC (S. aureus [1]; Staphylococcus aureus, read-out: MIC (S. aureus)): 5 µM (≈ 1.75 µg/mL) | IC90 at 24 h [2]: > 40 µM | binding constant, 1st order reaction of copper binding [3]: 3.8×10^5 Lmol^−1 | binding constant, 2nd order complex with copper [3]: 6.18 Lmol^−1 | binding constant, 3rd order complex with copper [3]: 47.65 Lmol^−1 | time to achieve complete inhibition of growth (S. aureus [4]; 0.6 µM PZP-915 in the presence of 50 µM Cu): 2 h | recoverable viable bacteria (S. aureus [4]; 24h treatment, 50 μM Cu added, consistent with bactericidal activity): no viable cells could be recovered | mode of action (bactericidal vs bacteriostatic) (S. aureus [4]; 24h treatment, presence of 50 μM Zn): bacteriostatic | mode of action (bactericidal vs bacteriostatic) (S. aureus [4]; 24h treatment, standard medium, absence of Cu): bacteriostatic | Cu concentration required to display similar potency (S. aureus [4]; dose-matrix, 0.6 µM PZP-915): 50 µM | Cu concentration required to exert potent antibacterial properties (S. aureus [4]; dose-matrix, 10 µM PZP-915): 1.25 µM | concentration for complete eradication of S. aureus in biofilms [5]: 0.6 µM | MIC against MRSA strains in comparison to S. aureus Newman [6]: no difference | effect on membrane potential (DiOC2(3) red/green ratio) (S. aureus Newman): decreased the membrane potential, although to a much lesser extent | change of intracellular pH [7]: no or only a minor impact | GAPDH activity in cell lysates (GAPDH): did not alter GAPDH activity

Carbonyl cyanide m-chlorophenyl hydrazine [CCCP, reference compound]
change of intracellular pH [7]: almost instantaneous pH drop

Iron
concentration up to which no toxicity to S. aureus was observed (S. aureus [1]; metal alone): > 3.2 mM
